Screens as filed in PubChem BioAssay.
MrgX1 antagonist – antagonists of human MrgX1 receptor, primary screen, HEK293 cells, Fluo-4 calcium flux; Mas-related G-protein coupled receptor member X1 (Homo sapiens), Q96LB2; BAM8-22 antagonism; stronger effect = lower value; B-score at 10 µM; 310,000 compounds, 1.3% hits; AID 588676, 2011;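 active = calcium-response B-score plate-corrected more than 3 library SD below zero, starting fluorescence within 5 deviations, no agonist response on first addition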;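 note: peak minus trough fluorescence over baseline after final BAM8-22 challenge near maximal dose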
Target sequence (Q96LB2 whole entry, looked up): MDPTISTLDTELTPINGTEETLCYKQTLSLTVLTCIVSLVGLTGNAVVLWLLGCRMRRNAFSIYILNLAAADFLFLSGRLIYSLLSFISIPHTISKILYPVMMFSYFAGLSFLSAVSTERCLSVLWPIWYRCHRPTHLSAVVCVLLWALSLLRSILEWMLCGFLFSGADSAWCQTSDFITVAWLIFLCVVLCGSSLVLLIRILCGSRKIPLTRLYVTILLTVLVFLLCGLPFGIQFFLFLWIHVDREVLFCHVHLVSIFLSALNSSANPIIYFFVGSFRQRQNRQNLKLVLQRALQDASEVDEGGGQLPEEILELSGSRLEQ
RGS4 block – RGS4 inhibitors, primary screen, cell-based, HEK293 M3R inducible RGS4, calcium flux. 310,000 compounds, 0.45% hits. AID 463165, 2010. B-score at 10 µM. Fluo-4 calcium flux; stronger effect = higher value; triggered by carbachol at its EC20. Regulator of G-protein signaling 4 (Homo sapiens), P49798;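 active = B-score, a plate-corrected calcium signal, over three deviations above library mean, with baseline fluorescence within five deviations of library mean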;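 note: RGS4 expression induced by doxycycline in cells with stable M3 receptor; B-score is computed from the integrated fluorescence ratio over baseline after carbachol; higher B-score means a larger calcium signal and so more RGS4 inhibition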
Target sequence (P49798 whole entry, looked up): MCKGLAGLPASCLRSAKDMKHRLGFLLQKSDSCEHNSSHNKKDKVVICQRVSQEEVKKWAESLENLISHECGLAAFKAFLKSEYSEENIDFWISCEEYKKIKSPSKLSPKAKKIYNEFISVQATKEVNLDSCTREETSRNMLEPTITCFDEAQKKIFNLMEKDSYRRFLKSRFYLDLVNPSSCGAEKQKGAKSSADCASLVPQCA
MrgX1 ag – agonists of human MrgX1 receptor, primary screen, HEK293 cells, Fluo-4 calcium flux; Mas-related G-protein coupled receptor member X1 (Homo sapiens), Q96LB2; Fluo-4 calcium fluorescence, agonist mode; stronger effect = higher value; B-score at 10 µM; 310,000 compounds, 0.44% hits; AID 588627, 2011;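 active = calcium response B-score plate-corrected fluorescence ratio at least 3 library SD, with starting fluorescence B-score inside 5 SD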
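System: HEK293 cells stably expressing human MrgX1 receptor; Dosing: test compound in the initial addition of three; Schedule: overnight plating, then 30 min 37 °C plus 30 min room-temperature dye loading; Detection: kinetic calcium dye fluorescence, Fluo-4 NW; Controls: per-plate positive and negative controls for Z′ factor.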
RGS4 pot – RGS4 potentiators or activators, primary screen, cell-based, HEK293 M3R inducible RGS4, calcium flux; carbachol calcium flux Fluo4; stronger effect = lower value; B-score at 10 µM; 310,000 compounds, 0.92% hits; AID 463111, 2010;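 active = B-score of the integrated calcium signal more than 4 SD below the library mean, with starting fluorescence not abnormally high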;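 note: negative B-score means reduced calcium response which marks RGS4 activation or potentiation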
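System: HEK293 FlpIn-TREx cells, stable M3R, doxycycline-inducible RGS4. Timing: overnight RGS4 induction, 30 min dye load 37 °C, 20 min compound RT. Also added: carbachol, ECmax concentration. Measured by: Fluo4 fluorescence kinetic imaging of calcium. Evaluation: integrated calcium ratio converted to B score.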
MrgX1 allo act – positive allosteric modulators of MrgX1, primary screen, HEK293 cells, Fluo-4 calcium flux; B-score at 10 µM; AID 588675, 2011; 310,000 compounds, 0.63% hits; Mas-related G-protein coupled receptor member X1 (Homo sapiens), Q96LB2; FDSS; stronger effect = higher value;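 active = plate-corrected calcium response at least 3 library SD above typical, normal starting fluorescence, not activating the receptor alone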;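 note: compound read alongside a low EC10 to EC30 dose of BAM8-22 agonist; peak minus trough fluorescence over baseline measured at the second addition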
Large screens that a line does not name were inactive. An excerpt weighted towards active compounds, which were near 3.5% of everything screened.

CCS(=O)(=O)C1=NN2C(=N)/C(=C\c3ccc(OS(=O)(=O)c4ccccc4)cc3)C(=O)N=C2S1	MrgX1 allo act 7.2
CCc1ccc(N(CC(=O)NC(C)C)C(=O)CCC(=O)Nc2ccccn2)cc1	none
CCOC(=O)C1=C(COC(=O)c2ccc(Br)o2)NC(=O)NC1C (stereo unspecified)	none
C1=C(c2ccccc2)Nc2ncnn2C1c1ccccc1 (stereo unspecified)	MrgX1 allo act 8.2
Cc1cccc(NC(=O)N2CCC(NC(=O)C3CCCCC3)CC2)c1	none
COc1cccc(CN2CC(C(=O)NCc3cccc(N4CCCC4)c3)CCC2=O)c1 (stereo unspecified)	none
CCC1=NN2C(=N)/C(=C/c3ccc(OS(=O)(=O)c4ccccc4)cc3)C(=O)N=C2S1	MrgX1 ag 38.8
Cc1ccc(C(=O)NC(=S)NNC(=O)COc2ccc([N+](=O)[O-])cc2)cc1	MrgX1 allo act 6.9
CCNC(=O)NCCNC(=O)c1cc(OCC(F)(F)F)ccc1OCC(F)(F)F	MrgX1 antagonist -5.5
CC(/C=C1\SC(=S)N(NS(=O)(=O)c2ccccc2)C1=O)=C\c1ccccc1	MrgX1 antagonist -8.8
CCOc1c(C)cnc2c1c(=O)n(Cc1ccc(Cl)cc1)c(=O)n2C	none
CN(C)c1cc(Nc2ccc(O)cc2)c([N+](=O)[O-])c2nonc12	none
CC1CCCC(C)N1CC(C)(C)NS(=O)(=O)c1ccc(Cl)cc1 (stereo unspecified)	none
COc1ccc(-c2cc(C(=O)NCc3ccco3)c3ccccc3n2)cc1	none
CN(C)c1ccc(/C=N/N=C(N)N)cc1[N+](=O)[O-]	MrgX1 ag 37
CC1CCC2(CC1)NC(=O)N(CC(=O)Nc1cccc(S(=O)(=O)N3CCOCC3)c1)C2=O (stereo unspecified)	none
Cc1ccc(C2=NOC(=O)/C2=C\c2ccccc2)cc1	none
OC(CC#CCN1CCCCC1)(c1ccccc1)c1ccccc1	RGS4 pot -7.5
O=C(NNC(=O)c1ccc(-c2ccccc2)cc1)Nc1ccc(F)cc1F	none
O=C(c1cnn2c(C(F)(F)F)cc(-c3ccccc3)nc12)N1CCCCC1c1cccnc1 (stereo unspecified)	none
CCOC(=O)c1ccc(/C=C2/C=C(c3ccccc3)N(c3ccc(Cl)c(C(=O)O)c3)C2=O)cc1	MrgX1 ag 40
Cc1cc2oc(=O)cc(CN3CCc4ccccc43)c2cc1Cl	MrgX1 ag 54
CC(C)N=C(N)N=C(N)Nc1ccc(Cl)cc1	none (no result: RGS4 block, RGS4 pot)
COc1cccc(/C=N/Nc2ncnc3scc(-c4ccccc4)c23)c1O	RGS4 pot -10.4
Cc1ccc2c(c1)N(CC(=O)NCCCN1CC(C)CC(C)C1)C(=O)c1cccnc1O2 (stereo unspecified)	none
O=C(NC12CC3CC(CC(C3)C1)C2)c1ccccc1	none
O=C(CC1SC(=Nc2ccccc2)N(CCCO)C1=O)Nc1ccc(Cl)cc1 (stereo unspecified)	MrgX1 antagonist -4.6, RGS4 pot -9.1
Cc1nn(-c2ccccc2)c(Cl)c1/C=C1/C(=N)N2N=C(C(C)C)SC2=NC1=O	MrgX1 allo act 9.6
CCOc1cc(/C=N/NC(=O)Cn2nc([N+](=O)[O-])cc2C)ccc1OCc1ccc(F)cc1	MrgX1 antagonist -4.9
Cc1ccc(NC(=O)c2ccccc2Br)cc1S(=O)(=O)N(C)C	none
COC(=O)C1CCN(C(=O)COC(=O)C2CCN(S(=O)(=O)c3c(Cl)cccc3Cl)CC2)CC1	none
COc1cccc(C(=O)NC(=S)Nc2ccc(N3CCCC3)cc2)c1	none
Cc1ccc(-c2cc(-c3ccccc3)nc(N/N=C/c3cccnc3)n2)cc1	none
Cn1cc(/C=N/n2cnc3sc4c(c3c2=O)CCCC4)c2ccccc21	none
Fc1cccc(Cl)c1CNC(c1ccccc1)c1ccccc1	RGS4 pot -7
CN(C)CCCN(C(=O)c1cc(-c2cccs2)nc2ccccc12)c1nc2ccc(F)cc2s1	none
CC(C)(C)C(=O)/C(=C\c1ccc([N+](=O)[O-])cc1)n1cncn1	RGS4 block 14, MrgX1 ag 34
CCC12CN(C(=O)c3ccc(C)cc3)CC(CC)(CN(C(=O)c3ccc(C)cc3)C1)C2=O	none
Cc1c(C)c2c(OCC(=O)O)cc3c(c2oc1=O)CCC(C)(C)O3	none
CC(/C=C1\SC(=S)N(c2ccc(C(=O)O)cc2)C1=O)=C\c1ccccc1	MrgX1 antagonist -9.6, RGS4 pot -8.4
Oc1cccc(C(Nc2nccs2)c2ccc3cccnc3c2O)c1 (stereo unspecified)	RGS4 pot -7.02
Cc1cc(OCC(O)CN2CCN(c3ccccn3)CC2)cc(C)c1Cl (stereo unspecified)	none
Cc1nn(Cc2ccccc2Cl)c2sc(C(=O)Nc3nccs3)cc12	none
C#CCOCCOCCOCCNc1nc(N2CCN(C(=O)CCCCCCCCCCNC(=O)Cn3cc(CCCCCN)nn3)CC2)nc(N2CCN(C(=O)CCCCCCCCCCNC(=O)[C@H]([C@@H](C)CC)n3cc(CCCCCN)nn3)CC2)n1	MrgX1 ag 51 (no result: RGS4 block, RGS4 pot)
COc1ccccc1CN1CCC(n2nccc2NC(=O)CCOc2ccccc2)CC1	none
Cc1ccc(S(=O)(=O)N2CCC(C(=O)N/N=C/c3ccccc3[N+](=O)[O-])CC2)cc1	none
COc1cc2ccccc2cc1C(=O)N(CCN(C)C)c1nc2c(OC)ccc(OC)c2s1	MrgX1 allo act 8.82
CSCC[C@H](NC(=O)N1CCn2c1nc1ccccc12)C(=O)N[C@H](Cc1ccccc1)C(=O)O	MrgX1 antagonist -7.64
CCOc1ccc(/C=C2/C(=O)N(c3ccc(OC)cc3)C(=S)N2CC(=O)OC)cc1OCC	MrgX1 antagonist -6.39
CN(C)c1ccc(/C=C2\C(=N)N3N=C(CC(=O)N4CCCCC4)SC3=NC2=O)cc1	MrgX1 ag 54.9
N#C[C@H]1C2OC2c2ccccc2N1C(=O)c1ccccc1 (stereo partly specified)	MrgX1 antagonist -7.94
CC(=O)c1cccc(NC(=O)COc2ccc3oc(=O)cc(C)c3c2)c1	none
Cc1csc(=O)n1CC(=O)OCC(=O)NCc1ccc(F)cc1	none
CCCCC[n+]1cccc2c3ccccc3ccc21	none
CCOC(=O)C1CCN(S(=O)(=O)c2cc(C(=O)OC)n(C)c2)CC1	none
O=C(COc1ccc(/C=C\[N+](=O)[O-])cc1)N1CCOCC1	MrgX1 ag 35
O=C(C[n+]1cc(-c2ccc(Cl)cc2)n2c1CCC2)N1c2ccccc2Sc2ccccc21	RGS4 pot -7.6
Cc1c2ccccc2nc2c(F)c(N(C)C)c(F)c(F)c12	MrgX1 antagonist -8.1
CCCCNc1c(-c2ccc(SC(C)CC)cc2)nc2ccccn12 (stereo unspecified)	RGS4 pot -7.52
CN(C)c1ccc(/C=C2\C(=N)N3C(=NC2=O)Sc2cc(S(C)(=O)=O)ccc23)cc1	MrgX1 ag 29.5
CC(C)(C)NC(=O)CN(C(=O)c1snc(C(=O)NC2CCCCC2)c1N)c1ccc(F)cc1	none
